Results pooled from the literature.
Effect on: cell growth or viability

SMILES | cell line | technique | time | notes | IC50
O=C1Nc2ccccc2/C1=N/N=C/c1cccc([N+](=O)[O-])c1 | HUVEC | MTT | 24 h |  | 221 µg/mL
NNc1nc2c(Cl)cc(Cl)cc2c(=O)n1-c1ccc(Cl)cc1 | NIH3T3 | MTT | 48 h |  | 48.6 µM
Cc1c(C)c2c(c(C)c1O)CCC(C)(COc1ccc(CC3SC(=O)NC3=O)cc1)O2 (stereo not shown) | NIH3T3 |  | 96 h | 3D culture | 246 µM
NNc1nc2ccc(Br)cc2c(=O)n1-c1ccc(Cl)cc1 | NIH3T3 | MTT | 48 h |  | 19.7 µM
Nc1cc2cccnc2c2ncccc12 | HFF-1 | MTT | 48 h | dark | 13 µM
Cc1cc(Nc2ncnc3ccc(NC4=NC(C)(C)CO4)cc23)ccc1Oc1ccn2ncnc2c1 | NCI-H2170 | ATP luminescence |  |  | 0.088 µM
CC(=O)Nc1ccc(O)cc1 | NIH3T3 |  | 96 h | 3D culture | 277 µM
CCCCC(=O)Nc1ccc(-c2cnc3ccn(CCC)c(=O)c3c2)cn1 | A549 | CCK-8 | 72 h |  | > 10 µM
CC(=O)O[C@H]1[C@H](OC(C)=O)[C@@H](Nc2cc3cccnc3c3ncccc23)OC[C@@H]1OC(C)=O | HFF-1 | MTT | 48 h | dark | 14 µM
CS(=O)(=O)CCNCc1ccc(-c2ccc3ncnc(Nc4ccc(OCc5cccc(F)c5)c(Cl)c4)c3c2)o1 | NCI-H2170 | ATP luminescence |  |  | 0.122 µM
COc1cc(C(=O)c2nc(-c3cccc4[nH]ccc34)c(C)[nH]2)cc(OC)c1OC | PC-3 | MTS | 72 h |  | 0.0192 µM
COc1ccccc1/C=N/N=C1\C(=O)Nc2ccccc21 | HUVEC | MTT | 24 h |  | 235 µg/mL
Cc1ccc(NNc2nc3ccc(Br)cc3c(=O)n2-c2ccccc2)cc1 | NIH3T3 | MTT | 48 h |  | 14.8 µM
COc1cccc2c1C(=O)c1c(O)c3c(c(O)c1C2=O)C[C@@](O)(C(=O)CO)C[C@@H]3O[C@H]1C[C@H](N)[C@H](O)[C@H](C)O1 | HUVEC | MTT | 24 h |  | 31.2 µM
NNc1nc2ccc(Br)cc2c(=O)n1-c1ccc(F)cc1 | NIH3T3 | MTT | 48 h |  | > 200 µM
COc1cc(C(=O)c2nc(-c3ccc4cc[nH]c4c3)c[nH]2)cc(OC)c1OC | PC-3 | MTS | 72 h |  | 0.0202 µM
